Data as given in PMC6542785 (Acta Pharmaceutica Sinica. B, 2018).

Assays:
Format in all cases: cell-based, human
MCF-7/ADR cells = assay: Dox efflux assay
Method in brief: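 MCF-7/ADR and MCF-7 cells, in RPMI-1640 with 10% FBS and penicillin/streptomycin (1 μg/mL doxorubicin added to maintain the ADR line), loaded with test compound (10 µg/mL Dox equivalent) for 4 h. Washed, then chased in fresh drug-free medium for 2 or 4 h at 37 °C. Collected and PBS-washed; retained Dox read by flow cytometry. Efflux ratio from retained versus initial uptake; mean ± SD, n=3.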

[1] = tested on: mitochondria of HeLa cells; assay: Mitochondria targeting, quantification in isolated mitochondria; settings: 10 μg/mL Dox equivalent, flow cytometry, n=3
Method in brief: (§1)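 HeLa cells (DMEM) or MCF-7 cells (RPMI-1640), both with 10% FBS, grown at 37 °C, 5% CO2 and treated in 12-well plates with test compound (10 μg/mL Dox equivalent). Collected into mitochondria extraction reagent on ice for 10 min, then homogenised. Spun at 600×g for 10 min; supernatant spun at 11,000×g for 10 min. Pelleted mitochondria analysed for Dox by flow cytometry.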

[2] = tested on: mitochondria of MCF-7 cells; assay: as above; settings: 10 μg/mL Dox equivalent, flow cytometry, n=3
Method in brief: as §1

COc1cccc2c1C(=O)c1c(O)c3c(c(O)c1C2=O)C[C@@](O)(C(=O)CO)C[C@@H]3O[C@H]1C[C@H](N)[C@H](O)[C@H](C)O1 [Dox, doxorubicin]
Dox efflux rate in MCF-7/ADR, fold higher than in MCF-7 cells (MCF-7/ADR cells; 2 h in drug-free medium after 4 h loading): 1.74 fold
Dox efflux rate in MCF-7/ADR, fold higher than in MCF-7 cells (MCF-7/ADR cells; 4 h in drug-free medium after 4 h loading): 2.08 fold
mitochondria distribution [1]: < 5%
mitochondria distribution [2]: < 5%
